According to ChEMBL document CHEMBL1255424, “Antistaphylococcal activity of ACHN-490 tested alone and in combination with other agents by time-kill assay” (2010):
≈ marks a conversion by molar mass, not a printed value.

Assays:
Assay type in all cases: functional
Staphylococcus aureus [1] = assay: Antibacterial activity against hospital-acquired methicillin-resistant Staphylococcus aureus isolate 1838 after 24 hrs by modified broth macrodilution method; details: isolate 1838, 24 h
In short: (§1)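 MIC read after 24 h incubation by modified broth macrodilution, validated per CLSI recommendations, against recent clinical MRSA isolates (hospital- and community-acquired, hVISA, VISA, VRSA). Daptomycin tests ran in Mueller-Hinton broth with added calcium.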

Staphylococcus aureus [2] = assay: Antibacterial activity against vancomycin-intermediate Staphylococcus aureus isolate 1003 after 24 hrs by modified broth macrodilution method; details: isolate 1003, 24 h; in short: as §1
Staphylococcus aureus [3] = assay: Antibacterial activity against vancomycin-intermediate Staphylococcus aureus isolate 1287 after 24 hrs by modified broth macrodilution method; details: isolate 1287, 24 h; in short: as §1
Staphylococcus aureus [4] = assay: Antibacterial activity against community-acquired methicillin-resistant panton-valentine leukocidin-positive Staphylococcus aureus isolate 1472 after 24 hrs by modified broth macrodilution method; details: isolate 1472, 24 h; in short: as §1
Staphylococcus aureus [5] = assay: Antibacterial activity against vancomycin-intermediate Staphylococcus aureus isolate 1012 after 24 hrs by modified broth macrodilution method; details: isolate 1012, 24 h; in short: as §1
Staphylococcus aureus [6] = assay: Antibacterial activity against vancomycin-intermediate Staphylococcus aureus isolate 1004 after 24 hrs by modified broth macrodilution method; details: isolate 1004, 24 h; in short: as §1
Staphylococcus aureus [7] = assay: Antibacterial activity against hospital-acquired methicillin-resistant Staphylococcus aureus isolate 1808 after 24 hrs by modified broth macrodilution method; details: isolate 1808, 24 h; in short: as §1
Staphylococcus aureus [8] = assay: Antibacterial activity against vancomycin-intermediate Staphylococcus aureus isolate 1006 after 24 hrs by modified broth macrodilution method; details: isolate 1006, 24 h; in short: as §1
Staphylococcus aureus [9] = assay: Antibacterial activity against vancomycin-susceptible Staphylococcus aureus after 24 hrs by modified broth macrodilution method
In short: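 MICs determined in recent clinical MRSA isolates by a modified broth macrodilution method per CLSI recommendations, with 24 h incubation. Daptomycin tests used Mueller-Hinton broth supplemented with calcium. Value is the lowest inhibitory drug concentration.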

Staphylococcus aureus [10] = assay: Antibacterial activity against community-acquired methicillin-resistant panton-valentine leukocidin-positive Staphylococcus aureus isolate 1468 after 24 hrs by modified broth macrodilution method; details: isolate 1468, 24 h; in short: as §1
Staphylococcus aureus [11] = assay: Antibacterial activity against vancomycin-resistant Staphylococcus aureus after 24 hrs by modified broth macrodilution method; in short: as §1
Staphylococcus aureus [12] = assay: Antibacterial activity against vancomycin-hetero-intermediate Staphylococcus aureus isolate 873 after 24 hrs by modified broth macrodilution method; details: isolate 873, 24 h; in short: as §1
Staphylococcus aureus [13] = assay: Antibacterial activity against community-acquired methicillin-resistant panton-valentine leukocidin-positive Staphylococcus aureus isolate 1469 after 24 hrs by modified broth macrodilution method; details: isolate 1469, 24 h; in short: as §1
Staphylococcus aureus [14] = assay: Antibacterial activity against vancomycin-intermediate Staphylococcus aureus isolate 1984 after 24 hrs by modified broth macrodilution method; details: isolate 1984, 24 h; in short: as §1
Staphylococcus aureus [15] = assay: Antibacterial activity against community-acquired methicillin-resistant panton-valentine leukocidin-positive Staphylococcus aureus isolate 593 after 24 hrs by modified broth macrodilution method; details: isolate 593, 24 h; in short: as §1
Staphylococcus aureus [16] = assay: Antibacterial activity against community-acquired methicillin-resistant panton-valentine leukocidin-positive Staphylococcus aureus isolate 693 after 24 hrs by modified broth macrodilution method; details: isolate 693, 24 h; in short: as §1
Staphylococcus aureus [17] = assay: Antibacterial activity against vancomycin-resistant Staphylococcus aureus isolate 509 after 24 hrs by modified broth macrodilution method; details: isolate 509, 24 h; in short: as §1
Staphylococcus aureus [18] = assay: Antibacterial activity against vancomycin-resistant Staphylococcus aureus isolate 1264 after 24 hrs by modified broth macrodilution method; details: isolate 1264, 24 h; in short: as §1
Staphylococcus aureus [19] = assay: Antibacterial activity against community-acquired methicillin-resistant panton-valentine leukocidin-negative Staphylococcus aureus isolate 1470 after 24 hrs by modified broth macrodilution method; details: isolate 1470, 24 h; in short: as §1
Staphylococcus aureus [20] = assay: Antibacterial activity against vancomycin-hetero-intermediate Staphylococcus aureus after 24 hrs by modified broth macrodilution method; in short: as §1
Staphylococcus aureus [21] = assay: Antibacterial activity against methicillin-resistant Staphylococcus aureus isolate 2003 after 24 hrs by modified broth macrodilution method; details: isolate 2003, 24 h; in short: as §1
Staphylococcus aureus [22] = assay: Antibacterial activity against community-acquired methicillin-resistant panton-valentine leukocidin-positive Staphylococcus aureus isolate 813 after 24 hrs by modified broth macrodilution method; details: isolate 813, 24 h; in short: as §1
Staphylococcus aureus [23] = assay: Antibacterial activity against vancomycin-intermediate Staphylococcus aureus isolate 1010 after 24 hrs by modified broth macrodilution method; details: isolate 1010, 24 h; in short: as §1
Staphylococcus aureus [24] = assay: Antibacterial activity against vancomycin-resistant Staphylococcus aureus isolate 1263 after 24 hrs by modified broth macrodilution method; details: isolate 1263, 24 h; in short: as §1
Staphylococcus aureus [25] = assay: Antibacterial activity against vancomycin-intermediate Staphylococcus aureus isolate 1009 after 24 hrs by modified broth macrodilution method; details: isolate 1009, 24 h; in short: as §1
Staphylococcus aureus [26] = assay: Antibacterial activity against hospital-acquired methicillin-resistant Staphylococcus aureus isolate 1743 after 24 hrs by modified broth macrodilution method; details: isolate 1743, 24 h; in short: as §1
Staphylococcus aureus [27] = assay: Antibacterial activity against vancomycin-intermediate Staphylococcus aureus isolate 1007 after 24 hrs by modified broth macrodilution method; details: isolate 1007, 24 h; in short: as §1
Staphylococcus aureus [28] = assay: Antibacterial activity against hospital-acquired methicillin-resistant Staphylococcus aureus isolate 1751 after 24 hrs by modified broth macrodilution method; details: isolate 1751, 24 h; in short: as §1
Staphylococcus aureus [29] = assay: Antibacterial activity against vancomycin-intermediate Staphylococcus aureus isolate 770 after 24 hrs by modified broth macrodilution method; details: isolate 770, 24 h; in short: as §1
Staphylococcus aureus [30] = assay: Antibacterial activity against vancomycin-intermediate Staphylococcus aureus isolate 1015 after 24 hrs by modified broth macrodilution method; details: isolate 1015, 24 h; in short: as §1
Staphylococcus aureus [31] = assay: Antibacterial activity against hospital-acquired methicillin-resistant Staphylococcus aureus isolate 1867 after 24 hrs by modified broth macrodilution method; details: isolate 1867, 24 h; in short: as §1
Staphylococcus aureus [32] = assay: Antibacterial activity against vancomycin-resistant Staphylococcus aureus isolate 557 after 24 hrs by modified broth macrodilution method; details: isolate 557, 24 h; in short: as §1
Staphylococcus aureus [33] = assay: Antibacterial activity against vancomycin-intermediate Staphylococcus aureus isolate 1017 after 24 hrs by modified broth macrodilution method; details: isolate 1017, 24 h; in short: as §1
Staphylococcus aureus [34] = assay: Antibacterial activity against hospital-acquired methicillin-resistant Staphylococcus aureus isolate 1766 after 24 hrs by modified broth macrodilution method; details: isolate 1766, 24 h; in short: as §1
Staphylococcus aureus [35] = assay: Antibacterial activity against vancomycin-hetero-intermediate Staphylococcus aureus isolate 618 after 24 hrs by modified broth macrodilution method; details: isolate 618, 24 h; in short: as §1
Staphylococcus aureus [36] = assay: Antibacterial activity against vancomycin-intermediate Staphylococcus aureus isolate 1008 after 24 hrs by modified broth macrodilution method; details: isolate 1008, 24 h; in short: as §1
Staphylococcus aureus [37] = assay: Antibacterial activity against hospital-acquired methicillin-resistant Staphylococcus aureus isolate 1806 after 24 hrs by modified broth macrodilution method; details: isolate 1806, 24 h; in short: as §1
Staphylococcus aureus [38] = assay: Antibacterial activity against vancomycin-intermediate Staphylococcus aureus isolate 511 after 24 hrs by modified broth macrodilution method; details: isolate 511, 24 h; in short: as §1
Staphylococcus aureus [39] = assay: Antibacterial activity against vancomycin-resistant Staphylococcus aureus isolate 510 after 24 hrs by modified broth macrodilution method; details: isolate 510, 24 h; in short: as §1
Staphylococcus aureus [40] = assay: Antibacterial activity against community-acquired methicillin-resistant panton-valentine leukocidin-positive Staphylococcus aureus isolate 1471 after 24 hrs by modified broth macrodilution method; details: isolate 1471, 24 h; in short: as §1
Staphylococcus aureus [41] = assay: Antibacterial activity against vancomycin-intermediate Staphylococcus aureus isolate 1016 after 24 hrs by modified broth macrodilution method; details: isolate 1016, 24 h; in short: as §1
Staphylococcus aureus [42] = assay: Antibacterial activity against vancomycin-intermediate Staphylococcus aureus isolate 1013 after 24 hrs by modified broth macrodilution method; details: isolate 1013, 24 h; in short: as §1
Staphylococcus aureus [43] = assay: Antibacterial activity against vancomycin-intermediate Staphylococcus aureus after 24 hrs by modified broth macrodilution method; in short: as §1
Staphylococcus aureus [44] = assay: Antibacterial activity against community-acquired methicillin-resistant panton-valentine leukocidin-positive Staphylococcus aureus isolate 950 after 24 hrs by modified broth macrodilution method; details: isolate 950, 24 h; in short: as §1
Staphylococcus aureus [45] = assay: Antibacterial activity against vancomycin-intermediate Staphylococcus aureus isolate 1005 after 24 hrs by modified broth macrodilution method; details: isolate 1005, 24 h; in short: as §1
Staphylococcus aureus [46] = assay: Antibacterial activity against hospital-acquired methicillin-resistant Staphylococcus aureus isolate 1851 after 24 hrs by modified broth macrodilution method; details: isolate 1851, 24 h; in short: as §1
Staphylococcus aureus [47] = assay: Antibacterial activity against hospital-acquired methicillin-resistant Staphylococcus aureus isolate 1776 after 24 hrs by modified broth macrodilution method; details: isolate 1776, 24 h; in short: as §1
Staphylococcus aureus [48] = assay: Antibacterial activity against vancomycin-intermediate Staphylococcus aureus isolate 1014 after 24 hrs by modified broth macrodilution method; details: isolate 1014, 24 h; in short: as §1
Staphylococcus aureus [49] = assay: Antibacterial activity against community-acquired methicillin-resistant panton-valentine leukocidin-positive Staphylococcus aureus isolate 815 after 24 hrs by modified broth macrodilution method; details: isolate 815, 24 h; in short: as §1
Staphylococcus aureus [50] = assay: Antibacterial activity against vancomycin-intermediate Staphylococcus aureus isolate 555 after 24 hrs by modified broth macrodilution method; details: isolate 555, 24 h; in short: as §1
Staphylococcus aureus [51] = assay: Antibacterial activity against vancomycin-intermediate Staphylococcus aureus isolate 1011 after 24 hrs by modified broth macrodilution method; details: isolate 1011, 24 h; in short: as §1

SMILES: Nc1nc(/C(=N/O)C(=O)N[C@@H]2C(=O)N3C(C(=O)O)=C(/C=C4\CCN([C@@H]5CCNC5)C4=O)CS[C@H]23)ns1 [CEFTOBIPROLE]
- MIC (Staphylococcus aureus [1]): 2 µg/mL (≈ 3.74 µM)
- MIC (Staphylococcus aureus [2]): 2 µg/mL (≈ 3.74 µM)
- MIC (Staphylococcus aureus [3]): 0.5 µg/mL (≈ 0.935 µM)
- MIC (Staphylococcus aureus [4]): 1 µg/mL (≈ 1.87 µM)
- MIC (Staphylococcus aureus [5]): 4 µg/mL (≈ 7.48 µM)
- MIC (Staphylococcus aureus [6]): 1 µg/mL (≈ 1.87 µM)
- MIC (Staphylococcus aureus [7]): 1 µg/mL (≈ 1.87 µM)
- MIC (Staphylococcus aureus [8]): 2 µg/mL (≈ 3.74 µM)
- MIC (Staphylococcus aureus [9]): 0.5 µg/mL (≈ 0.935 µM)
- MIC (Staphylococcus aureus [10]): 1 µg/mL (≈ 1.87 µM)
- MIC (Staphylococcus aureus [11]): 0.5 µg/mL (≈ 0.935 µM)
- MIC (Staphylococcus aureus [12]): 2 µg/mL (≈ 3.74 µM)
- MIC (Staphylococcus aureus [13]): 1 µg/mL (≈ 1.87 µM)
- MIC (Staphylococcus aureus [14]): 2 µg/mL (≈ 3.74 µM)
- MIC (Staphylococcus aureus [15]): 1 µg/mL (≈ 1.87 µM)
- MIC (Staphylococcus aureus [16]): 1 µg/mL (≈ 1.87 µM)
- MIC (Staphylococcus aureus [17]): 2 µg/mL (≈ 3.74 µM)
- MIC (Staphylococcus aureus [18]): 0.5 µg/mL (≈ 0.935 µM)
- MIC (Staphylococcus aureus [19]): 2 µg/mL (≈ 3.74 µM)
- MIC (Staphylococcus aureus [20]): 2 µg/mL (≈ 3.74 µM)
- MIC (Staphylococcus aureus [21]): 2 µg/mL (≈ 3.74 µM)
- MIC (Staphylococcus aureus [22]): 1 µg/mL (≈ 1.87 µM)
- MIC (Staphylococcus aureus [23]): 2 µg/mL (≈ 3.74 µM)
- MIC (Staphylococcus aureus [24]): 2 µg/mL (≈ 3.74 µM)
- MIC (Staphylococcus aureus [25]): 2 µg/mL (≈ 3.74 µM)
- MIC (Staphylococcus aureus [26]): 2 µg/mL (≈ 3.74 µM)
- MIC (Staphylococcus aureus [27]): 1 µg/mL (≈ 1.87 µM)
- MIC (Staphylococcus aureus [28]): 1 µg/mL (≈ 1.87 µM)
- MIC (Staphylococcus aureus [29]): 2 µg/mL (≈ 3.74 µM)
- MIC (Staphylococcus aureus [30]): 1 µg/mL (≈ 1.87 µM)
- MIC (Staphylococcus aureus [31]): 2 µg/mL (≈ 3.74 µM)
- MIC (Staphylococcus aureus [32]): 1 µg/mL (≈ 1.87 µM)
- MIC (Staphylococcus aureus [33]): 2 µg/mL (≈ 3.74 µM)
- MIC (Staphylococcus aureus [34]): 2 µg/mL (≈ 3.74 µM)
- MIC (Staphylococcus aureus [35]): 2 µg/mL (≈ 3.74 µM)
- MIC (Staphylococcus aureus [36]): 2 µg/mL (≈ 3.74 µM)
- MIC (Staphylococcus aureus [37]): 1 µg/mL (≈ 1.87 µM)
- MIC (Staphylococcus aureus [38]): 2 µg/mL (≈ 3.74 µM)
- MIC (Staphylococcus aureus [39]): 1 µg/mL (≈ 1.87 µM)
- MIC (Staphylococcus aureus [40]): 1 µg/mL (≈ 1.87 µM)
- MIC (Staphylococcus aureus [41]): 4 µg/mL (≈ 7.48 µM)
- MIC (Staphylococcus aureus [42]): 2 µg/mL (≈ 3.74 µM)
- MIC (Staphylococcus aureus [43]): 0.5 µg/mL (≈ 0.935 µM)
- MIC (Staphylococcus aureus [44]): 1 µg/mL (≈ 1.87 µM)
- MIC (Staphylococcus aureus [45]): 1 µg/mL (≈ 1.87 µM)
- MIC (Staphylococcus aureus [46]): 1 µg/mL (≈ 1.87 µM)
- MIC (Staphylococcus aureus [47]): 2 µg/mL (≈ 3.74 µM)
- MIC (Staphylococcus aureus [48]): 2 µg/mL (≈ 3.74 µM)
- MIC (Staphylococcus aureus [49]): 0.5 µg/mL (≈ 0.935 µM)
- MIC (Staphylococcus aureus [50]): 1 µg/mL (≈ 1.87 µM)
- MIC (Staphylococcus aureus [51]): 4 µg/mL (≈ 7.48 µM)
